Source: ChEMBL document CHEMBL1145014, “8-Aza-immucillins as transition-state analogue inhibitors of purine nucleoside phosphorylase and nucleoside hydrolases” (J Med Chem, 2003)

Assays:
[1] = Inhibitory activity of compound against […] inosine-adenosine-guanosine nucleoside hydrolase (IAG-NH) from Trypanosoma brucei
Procedure, shortened: (§1)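 Values are inhibition constants (Ki) against the nucleoside hydrolases: nonspecific inosine-uridine NH from *Crithidia fasciculata* and purine-specific inosine-adenosine-guanosine NH from *Trypanosoma brucei brucei*.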

[2] = Inhibitory activity of compound against inosine-uridine nucleoside hydrolase (IU-NH) from crithidia fasciculata; procedure, shortened: as §1
[3] = molecular target: T1, Purine nucleoside phosphorylase (Bos taurus, UniProt P55859); experiment: Inhibitory activity of compound against bovine purine nucleoside phosphorylase (PNP)
T1 sequence (P55859 whole entry): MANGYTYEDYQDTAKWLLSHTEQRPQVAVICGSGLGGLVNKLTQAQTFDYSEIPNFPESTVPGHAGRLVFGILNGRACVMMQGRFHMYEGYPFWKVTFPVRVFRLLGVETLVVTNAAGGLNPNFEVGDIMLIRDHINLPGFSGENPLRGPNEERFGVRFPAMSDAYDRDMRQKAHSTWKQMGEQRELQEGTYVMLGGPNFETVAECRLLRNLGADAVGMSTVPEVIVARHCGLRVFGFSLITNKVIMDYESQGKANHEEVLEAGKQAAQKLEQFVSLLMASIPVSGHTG

[4] = molecular target: T2, Purine nucleoside phosphorylase (Homo sapiens, UniProt P00491); experiment: Inhibitory activity of compound against human purine nucleoside phosphorylase (PNP)
T2 sequence (P00491 whole entry): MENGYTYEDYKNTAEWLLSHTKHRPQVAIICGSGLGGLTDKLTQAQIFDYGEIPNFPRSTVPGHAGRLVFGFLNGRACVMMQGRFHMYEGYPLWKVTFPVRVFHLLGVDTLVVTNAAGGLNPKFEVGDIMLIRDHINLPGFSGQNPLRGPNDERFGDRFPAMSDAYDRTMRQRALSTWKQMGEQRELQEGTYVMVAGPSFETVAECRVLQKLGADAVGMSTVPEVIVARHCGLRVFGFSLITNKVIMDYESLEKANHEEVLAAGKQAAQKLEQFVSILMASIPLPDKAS

[5] = molecular target: T3, Purine nucleoside phosphorylase (Bos taurus) (UniProt P55859)
T3 sequence (whole entry): T1 sequence (P55859 whole entry)

[6] = molecular target: T4, Purine nucleoside phosphorylase (Homo sapiens) (UniProt P00491)
T4 sequence (whole entry): T2 sequence (P00491 whole entry)

Row | SMILES | Ki [1] [nM] | Ki [2] [nM] | Ki [3] [nM] | Ki [4] [nM] | K6 [5] [s⁻¹] | K6 [6] [s⁻¹]
1 | NC(=O)c1[nH]nc(C2N[C@H](CO)[C@H](O)[C@@H]2O)c1N (stereo partly specified) | 3700 | 4800 | 0.06 | 0.096 | 0.019 | –
2 | Nc1[nH]cnc2c(C3N[C@H](CO)[C@H](O)[C@@H]3O)cnc1-2 (stereo partly specified) | 0.9 | 7.2 | – | – | – | –
3 | OC[C@H]1N[C@@H](c2n[nH]c3c(O)ncnc23)[C@H](O)[C@@H]1O | 13900 | 1600 | 0.042 | 0.104 | 0.021 | 0.013
4 | NC(=O)c1[nH]cc(C2N[C@H](CO)[C@H](O)[C@@H]2O)c1N (stereo partly specified) | 23 | 3 | – | – | – | –
5 | Nc1nc2c([C@@H]3N[C@H](CO)[C@@H](O)[C@H]3O)c[nH]c2c(=O)[nH]1 | – | – | 0.03 | 0.029 | 0.00019 | 0.0015
6 | O=c1[nH]cnc2c([C@@H]3N[C@H](CO)[C@@H](O)[C@H]3O)c[nH]c12 [FORODESINE] | 24 | 42 | 0.023 | – | 4e-05 | 0.0015
7 | Nc1ncnc2c(C3N[C@H](CO)[C@H](O)[C@@H]3O)n[nH]c12 (stereo partly specified) | 14000 | 150 | – | – | – | –
